Assay results as given in article PMC11235002 (BMJ Oncology, 2024).
Entries after “also recorded” stand apart in the source; their conditions may differ.

Columns and labels:
syngeneic mouse models = settings: multiple syngeneic mouse models; cited from earlier work
plasma arginine = experiment: Pharmacodynamics: plasma arginine concentration by LC-MS/MS; format: in vivo, human; settings: monotherapy / INCB001158 overall
[1] = tested on: patients with advanced or metastatic solid tumours; experiment: Safety: treatment-emergent adverse events; format: in vivo, human
Summary of the method: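 Safety covered monotherapy Parts 1a/2, with oral tablet or capsule dosing twice daily on days 1–28 of 28-day cycles. TEAEs were graded by CTCAE v4.03, which counts malignant progression as an AE. Laboratory values, vital signs and physical examinations were also monitored. The safety population was all patients receiving ≥1 dose. DLTs were defined as grade 3–4 toxicities, urea cycle inhibition, or AUC0–12h >100 µg.h/mL.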

## C[C@H](N)C(=O)N1C[C@H](CCCB(O)O)[C@](N)(C(=O)O)C1 [INCB001158]
Syngeneic mouse models
  tumour growth: reduced tumour growth
Plasma arginine
  plasma arginine change on treatment: dose-dependently increased; also recorded: dose-dependent increase in plasma arginine
[1]; monotherapy
  TEAEs leading to dose reduction: no TEAE led to dose reduction
  recommended phase 2 dose (RP2D): 100 mg two times per day
  serious TEAE abdominal pain: 5.6%
  serious TEAE back pain: 2.8%
  serious TEAE cellulitis: 2.8%
  serious TEAE malignant neoplasm progression: 4.7%
  serious TEAE small-intestinal obstruction: 2.8%
[1]; monotherapy 50 mg bid (n=8)
  ALT increased, any-grade TEAE: 0 n (%)
  AST increased, any-grade TEAE: 1 (12.5) n (%)
  Abdominal pain, any-grade TEAE: 2 (25.0) n (%)
  Abdominal pain, grade ≥3 TEAE: 1 (12.5) n (%)
  Anaemia, any-grade TEAE: 3 (37.5) n (%)
  Anaemia, grade ≥3 TEAE: 1 (12.5) n (%)
  Any TEAE: 7 (87.5) n (%)
  Any grade ≥3 TEAE: 6 (75.0) n (%)
  Any irTEAE: 0 n (%)
  Colitis, irTEAE: 0 n (%)
  Constipation, any-grade TEAE: 2 (25.0) n (%)
  Decreased appetite, any-grade TEAE: 0 n (%)
  Diarrhoea, any-grade TEAE: 0 n (%)
  Fatigue, any-grade TEAE: 1 (12.5) n (%)
  Fatigue, grade ≥3 TEAE: 0 n (%)
  Hypoalbuminaemia, any-grade TEAE: 0 n (%)
  Hyponatraemia, any-grade TEAE: 0 n (%)
  Hyponatraemia, grade ≥3 TEAE: 0 n (%)
  Malignant neoplasm progression, grade ≥3 TEAE: 0 n (%)
  Nausea, any-grade TEAE: 2 (25.0) n (%)
  Oedema peripheral, any-grade TEAE: 2 (25.0) n (%)
  Vomiting, any-grade TEAE: 2 (25.0) n (%)
[1]; monotherapy 75 mg bid (n=7)
  ALT increased, any-grade TEAE: 0 n (%)
  AST increased, any-grade TEAE: 0 n (%)
  Abdominal pain, any-grade TEAE: 0 n (%)
  Abdominal pain, grade ≥3 TEAE: 0 n (%)
  Anaemia, any-grade TEAE: 3 (42.9) n (%)
  Anaemia, grade ≥3 TEAE: 1 (14.3) n (%)
  Any TEAE: 7 (100.0) n (%)
  Any grade ≥3 TEAE: 2 (28.6) n (%)
  Any irTEAE: 0 n (%)
  Colitis, irTEAE: 0 n (%)
  Constipation, any-grade TEAE: 1 (14.3) n (%)
  Decreased appetite, any-grade TEAE: 2 (28.6) n (%)
  Diarrhoea, any-grade TEAE: 0 n (%)
  Fatigue, any-grade TEAE: 3 (42.9) n (%)
  Fatigue, grade ≥3 TEAE: 0 n (%)
  Hypoalbuminaemia, any-grade TEAE: 0 n (%)
  Hyponatraemia, any-grade TEAE: 1 (14.3) n (%)
  Hyponatraemia, grade ≥3 TEAE: 0 n (%)
  Malignant neoplasm progression, grade ≥3 TEAE: 0 n (%)
  Nausea, any-grade TEAE: 3 (42.9) n (%)
  Oedema peripheral, any-grade TEAE: 0 n (%)
  Vomiting, any-grade TEAE: 3 (42.9) n (%)
[1]; monotherapy 100 mg bid (n=85)
  ALT increased, any-grade TEAE: 4 (4.7) n (%)
  AST increased, any-grade TEAE: 8 (9.4) n (%)
  Abdominal pain, any-grade TEAE: 15 (17.6) n (%)
  Abdominal pain, grade ≥3 TEAE: 5 (5.9) n (%)
  Anaemia, any-grade TEAE: 11 (12.9) n (%)
  Anaemia, grade ≥3 TEAE: 4 (4.7) n (%)
  Any TEAE: 81 (95.3) n (%)
  Any grade ≥3 TEAE: 40 (47.1) n (%)
  Any irTEAE: 1 (1.2) n (%)
  Constipation, any-grade TEAE: 18 (21.2) n (%)
  Decreased appetite, any-grade TEAE: 17 (20.0) n (%)
  Diarrhoea, any-grade TEAE: 5 (5.9) n (%)
  Fatigue, any-grade TEAE: 23 (27.1) n (%)
  Fatigue, grade ≥3 TEAE: 6 (7.1) n (%)
  Hypoalbuminaemia, any-grade TEAE: 6 (7.1) n (%)
  Hyponatraemia, any-grade TEAE: 5 (5.9) n (%)
  Hyponatraemia, grade ≥3 TEAE: 2 (2.4) n (%)
  Malignant neoplasm progression, grade ≥3 TEAE: 5 (5.9) n (%)
  Nausea, any-grade TEAE: 18 (21.2) n (%)
  Oedema peripheral, any-grade TEAE: 13 (15.3) n (%)
  Vomiting, any-grade TEAE: 9 (10.6) n (%)
[1]; monotherapy 100 mg bid (n=85), related to INCB001158 treatment
  Colitis, irTEAE: 1 (1.2)¶ n (%)
[1]; monotherapy 150 mg bid (n=7)
  ALT increased, any-grade TEAE: 1 (14.3) n (%)
  AST increased, any-grade TEAE: 1 (14.3) n (%)
  Abdominal pain, any-grade TEAE: 1 (14.3) n (%)
  Abdominal pain, grade ≥3 TEAE: 0 n (%)
  Anaemia, any-grade TEAE: 0 n (%)
  Anaemia, grade ≥3 TEAE: 0 n (%)
